Converted amounts (≈) assume the structure as drawn.

The test system of the assay is Mycobacterium tuberculosis. In words: Antimycobacterial activity against p-aminosalicylic acid/isonicotinic acid hydrazide/etambutol/rifampicin-resistant Mycobacterium tuberculosis Spec. 210. In kind it is functional. An outline of the steps: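 Classical test-tube successive-dilution method in Youmans' modification of Proskauer and Beck liquid medium with 10% bovine serum. Inoculum came from 14-day cultures. DMSO stock was 10 mg/mL, diluted geometrically in medium. Tubes were incubated at 37 °C. Concentrations tested were 3.1, 6.2, 12.5, 25, 50 and 100 µg/ml. MIC is the minimum concentration inhibiting growth relative to compound-free tubes.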
As for `FC(F)(F)c1cccc(NC(S)=Nc2ccc(Cl)c(Cl)c2)c1`, the minimum inhibitory concentration (MIC) came to 50 µg/mL (≈ 137 µM).
On to `FC(F)(F)c1cccc(NC(S)=NCc2ccccc2)c1`, for which the MIC is 25 µg/mL (≈ 80.6 µM).
As for `O=C(NC(=S)Nc1cccc(C(F)(F)F)c1)c1ccccc1`, the figure is above 100 µg/mL; as for `FC(F)(F)c1cccc(NC(=S)Nc2ccccc2)c1`, 50 µg/mL (≈ 169 µM).
For the compound `Fc1ccc(NC(=S)Nc2cccc(C(F)(F)F)c2)cc1`, the lowest concentration to inhibit growth (MIC) was 25 µg/mL (≈ 79.5 µM).
Consider `Fc1cccc(NC(=S)Nc2cccc(C(F)(F)F)c2)c1`, for which the MIC was found to be 25 µg/mL (≈ 79.5 µM).
The compound `Fc1ccccc1NC(=S)Nc1cccc(C(F)(F)F)c1` yielded an MIC of 100 µg/mL (≈ 318 µM).
As for `Fc1ccc(NC(=S)Nc2cccc(C(F)(F)F)c2)cc1Cl`, the figure is 50 µg/mL (≈ 143 µM).
Turning to `Cc1ccc(NC(=S)Nc2cccc(C(F)(F)F)c2)cc1Cl`, the MIC was above 100 µg/mL.
As for `FC(F)(F)c1cccc(NC(=S)Nc2ccc(Cl)cc2)c1`, the MIC was above 100 µg/mL.
Compound `N#Cc1ccc(NC(=S)Nc2cccc(C(F)(F)F)c2)cc1` came in with a minimal inhibitory concentration (MIC) above 100 µg/mL.
`O=[N+]([O-])c1ccc(NC(=S)Nc2cccc(C(F)(F)F)c2)cc1`: inhibition of growth (MIC) required 50 µg/mL (≈ 146 µM).
`FC(F)(F)c1cccc(NC(=S)Nc2cccc(Br)c2)c1` came in with a minimal inhibitory concentration (MIC) of 100 µg/mL (≈ 267 µM). Against the preceding compound, the MIC is about 2-fold higher.
Take `COc1cccc(NC(=S)Nc2cccc(C(F)(F)F)c2)c1`: the MIC is above 100 µg/mL.
`CCCCc1ccc(NC(=S)Nc2cccc(C(F)(F)F)c2)c(C)c1` displayed an MIC of 50 µg/mL (≈ 136 µM).
The compound `COC(=O)c1ccccc1NC(=S)Nc1cccc(C(F)(F)F)c1` gave an MIC above 100 µg/mL.
As for `CCOC(=O)c1ccc(NC(=S)Nc2cccc(C(F)(F)F)c2)cc1`, the figure is above 100 µg/mL; as for `FC(F)(F)c1cccc(NC(=S)NCc2ccco2)c1`, above 100 µg/mL; as for `CSCCCNC(=S)Nc1cccc(C(F)(F)F)c1`, 50 µg/mL (≈ 162 µM).
Consider `FC(F)(F)c1cccc(NC(=S)NCCc2ccccc2)c1`, for which inhibition of growth (MIC) required 50 µg/mL (≈ 154 µM).
For `CCNC(=S)Nc1cccc(C(F)(F)F)c1`, the MIC is above 100 µg/mL.
As for `C=C(C)CNC(=S)Nc1cccc(C(F)(F)F)c1`, the figure is above 100 µg/mL.
Compound `FC(F)(F)c1cccc(NC(=S)NC2CCCCC2)c1` had an MIC above 100 µg/mL.
Take `FC(F)(F)c1cccc(NC(=S)Nc2cccc(Cl)c2)c1`: the MIC was determined as 100 µg/mL (≈ 302 µM).
`NNC(=O)c1ccncc1` [ISONIAZID] gave an MIC of 6.25 µg/mL (≈ 45.6 µM).
